Laboratory results published in ChEMBL document CHEMBL1141702 (Bioorg Med Chem Lett, 2008).

Assays:
[1] = target: Sigma non-opioid intracellular receptor 1 (Cavia porcellus, UniProt Q60492); assay: Displacement of [3H](+)-pentazocine from sigma 1 receptor in guinea pig brain membrane; type: cell membranes
Outline: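 Tissue was previously frozen guinea pig brain minus cerebellum, incubated 120 min at 25 °C. Ki values derived from competition binding.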

[2] = target: Sodium-dependent dopamine transporter (Rattus norvegicus, UniProt P23977); assay: Displacement of [3H]WIN-35428 from DAT in rat striatum membrane; type: cell membranes
[3] = target: Sodium-dependent serotonin transporter (Rattus norvegicus, UniProt P31652); assay: Displacement of [3H]citalopram from SERT in rat brain stem membrane; type: cell membranes
Outline: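 [³H]Citalopram binding in previously frozen rat brain stem, buffer 50 mM Tris, 5 mM KCl, 120 mM NaCl. Incubation 60 min at 25 °C. Ki values derived from competition binding.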

Transporter = Transporter (Rattus norvegicus, UniProt Q63380); assay: Displacement of [3H]nisoxetine from NET in rat frontal cortex membrane; type: cell membranes
Outline: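 Assay used previously frozen rat frontal cortex with [³H]nisoxetine in 50 mM Tris, 5 mM KCl, 120 mM NaCl buffer. Incubated 180 min on ice. Ki values derived from competition binding.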

Rattus norvegicus [4] = organism: Rattus norvegicus; assay: Selectivity ratio of Ki for rat brain stem SERT to Ki for rat frontal cortex NET; type: tissue-based
Rattus norvegicus [5] = organism: Rattus norvegicus; assay: Selectivity ratio of Ki for rat brain stem SERT to Ki for rat striatum DAT; type: tissue-based
[6] = Selectivity ratio of Ki for rat brain stem SERT to Ki for guinea pig brain sigma 1 receptor

Chain of Transporter (Q63380 whole entry): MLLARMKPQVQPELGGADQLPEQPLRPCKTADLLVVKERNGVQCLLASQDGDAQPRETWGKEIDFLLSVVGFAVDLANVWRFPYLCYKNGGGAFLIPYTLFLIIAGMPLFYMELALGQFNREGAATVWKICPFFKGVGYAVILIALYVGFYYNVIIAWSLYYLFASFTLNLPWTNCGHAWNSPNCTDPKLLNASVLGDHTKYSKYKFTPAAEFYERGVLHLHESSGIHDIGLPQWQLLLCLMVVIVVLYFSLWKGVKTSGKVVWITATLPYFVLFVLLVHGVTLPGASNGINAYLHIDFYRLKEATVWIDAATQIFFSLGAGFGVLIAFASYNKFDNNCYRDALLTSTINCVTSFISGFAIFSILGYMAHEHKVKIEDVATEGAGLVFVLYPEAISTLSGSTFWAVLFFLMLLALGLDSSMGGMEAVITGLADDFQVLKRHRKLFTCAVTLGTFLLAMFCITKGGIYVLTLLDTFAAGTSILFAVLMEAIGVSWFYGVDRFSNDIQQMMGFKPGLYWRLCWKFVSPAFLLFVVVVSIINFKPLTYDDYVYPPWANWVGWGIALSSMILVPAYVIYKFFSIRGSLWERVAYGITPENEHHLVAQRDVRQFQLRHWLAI
Chain of Sigma non-opioid intracellular receptor 1 (Q60492 whole entry): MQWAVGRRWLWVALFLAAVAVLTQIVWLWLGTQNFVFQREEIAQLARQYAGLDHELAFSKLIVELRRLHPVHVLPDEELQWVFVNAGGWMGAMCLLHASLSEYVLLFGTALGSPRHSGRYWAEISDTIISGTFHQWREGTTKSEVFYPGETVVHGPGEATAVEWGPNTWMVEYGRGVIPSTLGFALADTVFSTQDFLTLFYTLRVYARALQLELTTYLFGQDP
Chain of Sodium-dependent dopamine transporter (P23977 whole entry): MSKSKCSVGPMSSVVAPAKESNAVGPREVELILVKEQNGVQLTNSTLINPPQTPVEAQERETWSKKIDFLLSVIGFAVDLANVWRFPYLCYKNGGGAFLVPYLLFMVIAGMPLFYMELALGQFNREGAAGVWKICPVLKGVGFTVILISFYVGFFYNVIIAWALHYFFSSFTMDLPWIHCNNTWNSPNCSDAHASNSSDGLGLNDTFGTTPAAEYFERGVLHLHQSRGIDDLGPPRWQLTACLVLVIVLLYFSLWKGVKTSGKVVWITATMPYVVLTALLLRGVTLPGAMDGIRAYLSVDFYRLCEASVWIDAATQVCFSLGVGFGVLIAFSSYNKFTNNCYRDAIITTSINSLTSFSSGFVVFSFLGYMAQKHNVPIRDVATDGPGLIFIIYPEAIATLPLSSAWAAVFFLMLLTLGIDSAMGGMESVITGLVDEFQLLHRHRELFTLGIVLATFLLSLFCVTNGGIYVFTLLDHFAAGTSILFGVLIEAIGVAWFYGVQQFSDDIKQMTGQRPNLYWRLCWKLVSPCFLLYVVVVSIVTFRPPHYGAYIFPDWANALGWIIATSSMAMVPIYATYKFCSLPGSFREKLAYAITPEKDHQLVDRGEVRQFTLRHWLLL
Chain of Sodium-dependent serotonin transporter (P31652 whole entry): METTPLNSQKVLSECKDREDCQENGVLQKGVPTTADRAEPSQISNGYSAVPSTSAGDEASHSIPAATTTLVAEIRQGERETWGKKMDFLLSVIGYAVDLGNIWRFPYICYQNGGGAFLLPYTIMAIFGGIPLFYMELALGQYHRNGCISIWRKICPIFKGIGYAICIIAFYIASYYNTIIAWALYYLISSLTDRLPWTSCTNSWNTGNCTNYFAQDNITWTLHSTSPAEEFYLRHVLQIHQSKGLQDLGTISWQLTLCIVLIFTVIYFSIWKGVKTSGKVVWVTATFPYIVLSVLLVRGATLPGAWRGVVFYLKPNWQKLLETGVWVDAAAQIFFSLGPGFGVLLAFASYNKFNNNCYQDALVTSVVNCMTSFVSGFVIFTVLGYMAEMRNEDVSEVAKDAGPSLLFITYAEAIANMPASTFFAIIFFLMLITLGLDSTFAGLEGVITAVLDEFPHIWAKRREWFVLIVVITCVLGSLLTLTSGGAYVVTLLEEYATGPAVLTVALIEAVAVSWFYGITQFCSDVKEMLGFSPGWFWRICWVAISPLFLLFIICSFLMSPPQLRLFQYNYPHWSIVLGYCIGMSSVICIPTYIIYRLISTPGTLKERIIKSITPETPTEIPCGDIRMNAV

Compound | Ki [1] [nM] | Ki [2] [nM] | Ki [3] [nM] | Ki (Transporter) [nM] | Ratio Ki (Rattus norvegicus [4]) | Ratio Ki (Rattus norvegicus [5]) | Ratio Ki [6]
CCC(=O)O[C@@H](Cc1ccccc1)CN1CCN(CCCN(c2ccc(F)cc2)c2ccc(F)cc2)CC1 | 81.8 | 15.1 | 1040 |  |  |  | 
CC(C)C(=O)OC(CCN1CCN(CCCN(c2ccc(F)cc2)c2ccc(F)cc2)CC1)c1ccccc1 (stereo not given) | 88.3 | 9.36 | 543 |  |  |  | 
O[C@H](Cc1ccccc1)CN1CCN(CCCN(c2ccc(F)cc2)c2ccc(F)cc2)CC1 | 33.4 | 5.36 | 521 | 2110 |  |  | 
C=CC(=O)OC(CCN1CCN(CCCN(c2ccc(F)cc2)c2ccc(F)cc2)CC1)c1ccccc1 (stereo not given) | 87.3 | 6.71 | 318 | 1950 |  |  | 
O=C(Cc1ccccc1)OC(CCN1CCN(CCCN(c2ccc(F)cc2)c2ccc(F)cc2)CC1)c1ccccc1 (stereo not given) | 135 | 14.9 | 1230 | 2740 | 184 | 83 | 9
C=CC(=O)O[C@@H](Cc1ccccc1)CN1CCN(CCCN(c2ccc(F)cc2)c2ccc(F)cc2)CC1 | 45.5 | 3.26 | 660 | 810 |  |  | 
O=C(CCc1ccccc1)OC(CCN1CCN(CCCN(c2ccc(F)cc2)c2ccc(F)cc2)CC1)c1ccccc1 (stereo not given) | 235 | 36.6 | 1300 |  |  |  | 
CCCN(CCC)CCc1ccc(OC)c(OCCc2ccccc2)c1 |  | 3620 | > 10000 |  |  |  | 
CCCC(=O)O[C@@H](Cc1ccccc1)CN1CCN(CCCN(c2ccc(F)cc2)c2ccc(F)cc2)CC1 | 292 | 33.5 | 1680 |  |  |  | 
O[C@@H](Cc1ccccc1)CN1CCN(CCCN(c2ccc(F)cc2)c2ccc(F)cc2)CC1 | 28.1 | 1.72 | 779 | 766 |  |  | 
O=C(CCCc1ccccc1)OC(CCN1CCN(CCCN(c2ccc(F)cc2)c2ccc(F)cc2)CC1)c1ccccc1 (stereo not given) | 246 | 51.3 | 2190 | > 10000 |  |  | 
Fc1ccc(C(OCCN2CCN(CCCc3ccccc3)CC2)c2ccc(F)cc2)cc1 [VANOXERINE] | 50.8 |  |  |  |  |  | 
CC(=O)OC(CCN1CCN(CCCN(c2ccc(F)cc2)c2ccc(F)cc2)CC1)c1ccccc1 (stereo not given) | 56.6 | 4.28 | 204 | 990 |  |  | 
O=C(Cc1ccccc1)O[C@@H](Cc1ccccc1)CN1CCN(CCCN(c2ccc(F)cc2)c2ccc(F)cc2)CC1 | 87.4 | 6.92 | 1950 | 1680 | 243 | 282 | 13
OC(CCN1CCN(CCCN(c2ccc(F)cc2)c2ccc(F)cc2)CC1)c1ccccc1 (racemic) |  | 3.45 |  |  |  |  | 
C[C@@H]1CN(CCCn2c3ccccc3c3ccccc32)C[C@H](C)N1 [RIMCAZOLE] |  | 97.7 |  |  |  |  | 
CC(=O)O[C@@H](Cc1ccccc1)CN1CCN(CCCN(c2ccc(F)cc2)c2ccc(F)cc2)CC1 | 75 | 21.7 | 835 |  |  |  | 
CCC(=O)OC(CCN1CCN(CCCN(c2ccc(F)cc2)c2ccc(F)cc2)CC1)c1ccccc1 (stereo not given) | 76 | 5.57 | 273 | 1500 | 269 | 49 | 14
